Measured values from ChEMBL document CHEMBL1137710, “Synthesis and in vitro antitumor activity of new quinoxaline derivatives” (2009).

Columns and labels:
Format in all cases: functional
K562 = assay: Growth inhibition of human K562 cells after 48 hrs by sulforhodamine B assay; conditions: K562, 48 h
Method in brief: (§1)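 NCI 60-human-tumor-cell-line panel, with compounds tested over a 5-log dose range. Values are taken from dose-response curves as log10 molar concentrations: GI50 is 50% net growth inhibition, TGI is total growth inhibition, and LC50 is 50% net cell death.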

UACC-257 = assay: Growth inhibition of human UACC257 cells after 48 hrs by sulforhodamine B assay; conditions: UACC-257, 48 h
Method in brief: (§2)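 Run in the NCI 60-human-tumour-cell-line panel, tested over a 5-log dose range. Dose–response curves gave three values per cell line, each as a log10 molar concentration: GI50 (50% inhibition of net cell growth), TGI (total inhibition of net growth) and LC50 (50% net cell death). The mean graph midpoint is the arithmetic mean over all lines, with insensitive lines entered at the highest concentration tested.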

HOP-92 = assay: Growth inhibition of human HOP92 cells after 48 hrs by sulforhodamine B assay; conditions: HOP-92, 48 h; method in brief: as §1
SK-MEL-5 = assay: Growth inhibition of human SK-MEL-5 cells after 48 hrs by sulforhodamine B assay; conditions: SK-MEL-5, 48 h; method in brief: as §1
HL-60(TB) = assay: Growth inhibition of human HL-60(TB) cells after 48 hrs by sulforhodamine B assay; conditions: HL-60, 48 h
Method in brief: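 Tested only on compounds active in a three-line prescreen, in the NCI 60-human-tumour-cell-line panel over a 5-log dose range. Values come from dose–response curves as log10 molar GI50, the concentration inhibiting 50% net cell growth. Log10 TGI (total growth inhibition) and log10 LC50 (50% net cell death) were derived too. Mean graph midpoints include insensitive lines at the highest concentration tested.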

HOP-62 = assay: Growth inhibition of human HOP62 cells after 48 hrs by sulforhodamine B assay; conditions: HOP-62, 48 h; method in brief: as §1
OVCAR-3 = assay: Growth inhibition of human OVCAR-3 cells after 48 hrs by sulforhodamine B assay; conditions: OVCAR-3, 48 h; method in brief: as §1
NCI-H460 = assay: Anticancer activity against human NCI-H460 cells assessed as cell growth at 100 uM after 48 hrs by sulforhodamine B assay; conditions: NCI-H460, 48 h, read-out: Activity
MCF7 = assay: Growth inhibition of human MCF7 cells after 48 hrs by sulforhodamine B assay; conditions: MCF7, 48 h; method in brief: as §1
UO-31 = assay: Growth inhibition of human UO31 cells after 48 hrs by sulforhodamine B assay; conditions: UO-31, 48 h; method in brief: as §2
NCI-H522 = assay: Growth inhibition of human NCI-H522 cells after 48 hrs by sulforhodamine B assay; conditions: NCI-H522, 48 h; method in brief: as §1
SF-268 = assay: Growth inhibition of human SF268 cells after 48 hrs by sulforhodamine B assay; conditions: SF-268, 48 h; method in brief: as §1
SK-MEL-2 = assay: Growth inhibition of human SK-MEL-2 cells after 48 hrs by sulforhodamine B assay; conditions: SK-MEL-2, 48 h; method in brief: as §1
HCT-15 = assay: Growth inhibition of human HCT15 cells after 48 hrs by sulforhodamine B assay; conditions: HCT-15, 48 h; method in brief: as §1
HT-29 = assay: Growth inhibition of human HT-29 cells after 48 hrs by sulforhodamine B assay; conditions: HT-29, 48 h; method in brief: as §1
ACHN = assay: Growth inhibition of human ACHN cells after 48 hrs by sulforhodamine B assay
SK-MEL-28 = assay: Growth inhibition of human SK-MEL-28 cells after 48 hrs by sulforhodamine B assay; conditions: SK-MEL-28, 48 h; method in brief: as §1
UACC-62 = assay: Growth inhibition of human UACC62 cells after 48 hrs by sulforhodamine B assay; conditions: UACC-62, 48 h; method in brief: as §2
MOLT-4 = assay: Growth inhibition of human MOLT4 cells after 48 hrs by sulforhodamine B assay; conditions: MOLT-4, 48 h; method in brief: as §1
NCI-H322M = assay: Growth inhibition of human NCI-H322M cells after 48 hrs by sulforhodamine B assay; method in brief: as §1
NCI-H226 = assay: Growth inhibition of human NCI-H226 cells after 48 hrs by sulforhodamine B assay; conditions: NCI-H226, 48 h; method in brief: as §1
IGROV-1 = assay: Growth inhibition of human IGROV1 cells after 48 hrs by sulforhodamine B assay; conditions: IGROV-1, 48 h; method in brief: as §1
OVCAR-4 = assay: Growth inhibition of human OVCAR4 cells after 48 hrs by sulforhodamine B assay; conditions: OVCAR-4, 48 h; method in brief: as §1
SF-539 = assay: Growth inhibition of human SF539 cells after 48 hrs by sulforhodamine B assay; conditions: SF-539, 48 h; method in brief: as §1
[1] = read-out: pLC50 (the source's name) (converted)

## Nc1cc(N)c2nc(-c3ccccc3)c(Oc3ccc(F)cc3)nc2c1
K562
  GI50: 11 µM
  LC50: > 100 µM
K562; read-out: pTGI (converted)
  TGI: > 100 µM
UACC-257
  GI50: 23.4 µM
UACC-257; [1]
  CC50: 77.6 µM
UACC-257; read-out: pTGI (converted)
  TGI: 42.7 µM
HOP-92
  GI50: 12.3 µM
  LC50 (50% net cell death): 72.4 µM
HOP-92; read-out: pTGI (converted)
  TGI: 29.5 µM
SK-MEL-5
  GI50: 12.3 µM
SK-MEL-5; [1]
  CC50: 83.2 µM
SK-MEL-5; read-out: pTGI (converted)
  TGI: 31.6 µM
HL-60(TB)
  GI50: 18.6 µM
  LC50: > 100 µM
HL-60(TB); read-out: pTGI (converted)
  TGI: 64.6 µM
HOP-62
  GI50: 21.4 µM
  LC50: > 100 µM
HOP-62; read-out: pTGI (converted)
  TGI: 49 µM
OVCAR-3
  GI50: 15.5 µM
OVCAR-3; [1]
  CC50: > 100 µM
OVCAR-3; read-out: pTGI (converted)
  TGI: 41.7 µM
NCI-H460
  growth at 100 µM: 0%
MCF7
  GI50: 20.4 µM
MCF7; [1]
  CC50: > 100 µM
MCF7; read-out: pTGI (converted)
  TGI: > 100 µM
UO-31
  GI50: 13.5 µM
UO-31; [1]
  CC50: > 100 µM
UO-31; read-out: pTGI (converted)
  TGI: 45.7 µM
NCI-H522
  GI50: 64.6 µM
  LC50: > 100 µM
NCI-H522; read-out: pTGI (converted)
  TGI: > 100 µM
SF-268
  GI50: 13.8 µM
  LC50: > 100 µM
SF-268; read-out: pTGI (converted)
  TGI: 47.9 µM
SK-MEL-2
  GI50: 42.7 µM
SK-MEL-2; [1]
  CC50: > 100 µM
SK-MEL-2; read-out: pTGI (converted)
  TGI: > 100 µM
HCT-15
  GI50: 36.3 µM
  LC50: > 100 µM
HCT-15; read-out: pTGI (converted)
  TGI: > 100 µM
HT-29
  GI50: 22.9 µM
  LC50: > 100 µM
HT-29; read-out: pTGI (converted)
  TGI: 51.3 µM
ACHN
  GI50: 13.8 µM
ACHN; [1]
  CC50: 81.3 µM
ACHN; read-out: pTGI (converted)
  TGI: 33.1 µM
SK-MEL-28
  GI50: 19.5 µM
SK-MEL-28; [1]
  CC50: > 100 µM
SK-MEL-28; read-out: pTGI (converted)
  TGI: 46.8 µM
UACC-62
  GI50: 15.8 µM
UACC-62; [1]
  CC50: 69.2 µM
UACC-62; read-out: pTGI (converted)
  TGI: 33.1 µM
MOLT-4
  GI50: 6.61 µM
  LC50: > 100 µM
MOLT-4; read-out: pTGI (converted)
  TGI: > 100 µM
NCI-H322M
  GI50: 17 µM
  LC50: 81.3 µM
NCI-H322M; read-out: pTGI (converted)
  TGI: 37.2 µM
NCI-H226
  GI50: 20.4 µM
  LC50: > 100 µM
NCI-H226; read-out: pTGI (converted)
  TGI: 49 µM
IGROV-1
  GI50: 28.2 µM
IGROV-1; [1]
  CC50: > 100 µM
IGROV-1; read-out: pTGI (converted)
  TGI: > 100 µM
OVCAR-4
  GI50: 8.32 µM
OVCAR-4; [1]
  CC50: > 100 µM
OVCAR-4; read-out: pTGI (converted)
  TGI: 35.5 µM
SF-539
  GI50: 18.2 µM
  LC50: 70.8 µM
SF-539; read-out: pTGI (converted)
  TGI: 35.5 µM
